Experimental data from ChEMBL document CHEMBL5058577, “EUbOPEN Chemogenomics Library 2 (Multiplex)” (2022).
Values joined by “and” are separate entries in the source; they are usually repeats but may differ in a detail not shown here. Equal entries are not always repeated.

Experiments:
Type in all cases: toxicity, cell-based
HEK-293T = assay: Multiplex assay against HEK293T; conditions: human, 10 µM, compound concentration 10 uM
In short: (§1)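 Phenotypes for tubulin, mitochondrial mass and membrane permeability are expressed as per cents of healthy-nucleus cells. Cells were stained live at seeding with Hoechst33342, BioTracker Green Microtubule Cytoskeleton Dye, MitoTracker Red and Annexin V Alexa Fluor 680, then imaged after compound addition on a CQ1 microscope at 37°C and 5% CO2. Machine-learning gating in CellPathfinder separated Hoechst high-intensity objects from normal cells, divided normal cells by nuclear state (healthy, pyknosed, fragmented) and divided pyknosed cells into mitotic or apoptotic.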

Fibroblast = assay: Multiplex assay against human fibroblast; conditions: 10 µM, compound concentration 10 uM; in short: as §1
U2OS = assay: Multiplex assay against U2OS; conditions: human, 10 µM, compound concentration 10 uM; in short: as §1

For CCC(=O)N1CCN(c2ccc(-n3c(=O)ccc4cnc5ccc(-c6cnc7ccccc7c6)cc5c43)cc2C(F)(F)F)CC1 [TORIN1], the “Population Apoptotic (%)” value (HEK-293T; 12 h, replicate 1) was 71% and 67%, the “Population Healthy Nuclei (%)” value (HEK-293T; 12 h, replicate 1) was 76% and 71% and the “Population Membrane Permeable-Phenotype (%)” value (HEK-293T; 12 h, replicate 1) was 0%. The “Population Mitochondria Different-Phenotype (%)” value (HEK-293T; 12 h, replicate 1) was 78% and 76%, the “Population Normal (%)” value (HEK-293T; 12 h, replicate 1) was 88% and the “Population Tubulin-Different-Phenotype (%)” value (HEK-293T; 12 h, replicate 1) was 40%. The “Total Cell Count” value (HEK-293T; 12 h, replicate 1) was 373 and 299, the “Population Apoptotic (%)” value (HEK-293T; 12 h, replicate 2) was 51% and 57% and the “Population Healthy Nuclei (%)” value (HEK-293T; 12 h, replicate 2) was 79%. The “Population Mitochondria Different-Phenotype (%)” value (HEK-293T; 12 h, replicate 2) was 87%, the “Population Mitotic Cells (%)” value (HEK-293T; 12 h, replicate 2) was 48% and 42% and the “Population Normal (%)” value (HEK-293T; 12 h, replicate 2) was 92%. The “Population Tubulin-Different-Phenotype (%)” value (HEK-293T; 12 h, replicate 2) was 37%, the “Total Cell Count” value (HEK-293T; 12 h, replicate 2) was 266 and 321 and the “Population Apoptotic (%)” value (HEK-293T; 24 h, replicate 1) was 45%. For the same compound, the “Population Healthy Nuclei (%)” value (HEK-293T; 24 h, replicate 1) was 75% and 74%, the “Population Membrane Permeable-Phenotype (%)” value (HEK-293T; 24 h, replicate 1) was 0% and the “Population Mitochondria Different-Phenotype (%)” value (HEK-293T; 24 h, replicate 1) was 75% and 81%. The “Population Mitotic Cells (%)” value (HEK-293T; 24 h, replicate 1) was 46% and 54%, the “Population Normal (%)” value (HEK-293T; 24 h, replicate 1) was 86% and 90% and the “Population Tubulin-Different-Phenotype (%)” value (HEK-293T; 24 h, replicate 1) was 43% and 44%. For the same compound, the “Total Cell Count” value (HEK-293T; 24 h, replicate 1) was 337 and 289, the “Population Apoptotic (%)” value (HEK-293T; 24 h, replicate 2) was 44% and 58% and the “Population Mitochondria Different-Phenotype (%)” value (HEK-293T; 24 h, replicate 2) was 82% and 86%. The “Population Mitotic Cells (%)” value (HEK-293T; 24 h, replicate 2) was 55% and 41%, the “Population Normal (%)” value (HEK-293T; 24 h, replicate 2) was 77% and 71% and the “Population Tubulin-Different-Phenotype (%)” value (HEK-293T; 24 h, replicate 2) was 33% and 57%. The “Total Cell Count” value (HEK-293T; 24 h, replicate 2) was 225 and 283, the “Population Apoptotic (%)” value (HEK-293T; 48 h, replicate 1) was 56% and 69% and the “Population Healthy Nuclei (%)” value (HEK-293T; 48 h, replicate 1) was 70% and 72%. The “Population Membrane Permeable-Phenotype (%)” value (HEK-293T; 48 h, replicate 1) was 0%, the “Population Mitochondria Different-Phenotype (%)” value (HEK-293T; 48 h, replicate 1) was 77% and 75% and the “Population Mitotic Cells (%)” value (HEK-293T; 48 h, replicate 1) was 43%. For the same compound, the “Population Normal (%)” value (HEK-293T; 48 h, replicate 1) was 73% and 80%, the “Population Tubulin-Different-Phenotype (%)” value (HEK-293T; 48 h, replicate 1) was 47% and 35% and the “Total Cell Count” value (HEK-293T; 48 h, replicate 1) was 292 and 275. The “Population Apoptotic (%)” value (HEK-293T; 48 h, replicate 2) was 68% and 58%, the “Population Healthy Nuclei (%)” value (HEK-293T; 48 h, replicate 2) was 56% and the “Population Membrane Permeable-Phenotype (%)” value (HEK-293T; 48 h, replicate 2) was 1%. For the same compound, the “Population Mitochondria Different-Phenotype (%)” value (HEK-293T; 48 h, replicate 2) was 80% and 82%, the “Population Mitotic Cells (%)” value (HEK-293T; 48 h, replicate 2) was 41% and the “Population Normal (%)” value (HEK-293T; 48 h, replicate 2) was 38% and 36%. For the same compound, the “Population Tubulin-Different-Phenotype (%)” value (HEK-293T; 48 h, replicate 2) was 37% and 58%, the “Total Cell Count” value (HEK-293T; 48 h, replicate 2) was 235 and 234 and the “Population Healthy Nuclei (%)” value (Fibroblast; 12 h, replicate 1) was 60% and 61%. The “Population Mitotic Cells (%)” value (Fibroblast; 12 h, replicate 1) was 72% and 76%, the “Population Normal (%)” value (Fibroblast; 12 h, replicate 1) was 94% and 95% and the “Population Tubulin-Different-Phenotype (%)” value (Fibroblast; 12 h, replicate 1) was 62% and 53%. The “Total Cell Count” value (Fibroblast; 12 h, replicate 1) was 155 and 135, the “Population Healthy Nuclei (%)” value (Fibroblast; 12 h, replicate 2) was 44% and the “Population Mitotic Cells (%)” value (Fibroblast; 12 h, replicate 2) was 65% and 66%. For the same compound, the “Population Normal (%)” value (Fibroblast; 12 h, replicate 2) was 90%, the “Population Tubulin-Different-Phenotype (%)” value (Fibroblast; 12 h, replicate 2) was 64% and the “Total Cell Count” value (Fibroblast; 12 h, replicate 2) was 131 and 150. For the same compound, the “Population Healthy Nuclei (%)” value (Fibroblast; 24 h, replicate 1) was 64%, the “Population Mitotic Cells (%)” value (Fibroblast; 24 h, replicate 1) was 66% and 50% and the “Population Normal (%)” value (Fibroblast; 24 h, replicate 1) was 96% and 94%. For the same compound, the “Population Tubulin-Different-Phenotype (%)” value (Fibroblast; 24 h, replicate 1) was 62% and 48%, the “Total Cell Count” value (Fibroblast; 24 h, replicate 1) was 137 and 135 and the “Population Healthy Nuclei (%)” value (Fibroblast; 24 h, replicate 2) was 57% and 45%. For the same compound, the “Population Mitotic Cells (%)” value (Fibroblast; 24 h, replicate 2) was 56% and 77%, the “Population Normal (%)” value (Fibroblast; 24 h, replicate 2) was 93% and 95% and the “Population Tubulin-Different-Phenotype (%)” value (Fibroblast; 24 h, replicate 2) was 59% and 60%. For the same compound, the “Total Cell Count” value (Fibroblast; 24 h, replicate 2) was 128 and 150, the “Population Healthy Nuclei (%)” value (Fibroblast; 48 h, replicate 1) was 72% and 71% and the “Population Mitotic Cells (%)” value (Fibroblast; 48 h, replicate 1) was 50%. For the same compound, the “Population Normal (%)” value (Fibroblast; 48 h, replicate 1) was 96% and 97%, the “Population Tubulin-Different-Phenotype (%)” value (Fibroblast; 48 h, replicate 1) was 67% and 54% and the “Total Cell Count” value (Fibroblast; 48 h, replicate 1) was 127 and 124. The “Population Healthy Nuclei (%)” value (Fibroblast; 48 h, replicate 2) was 62% and 46%, the “Population Mitotic Cells (%)” value (Fibroblast; 48 h, replicate 2) was 46% and the “Population Normal (%)” value (Fibroblast; 48 h, replicate 2) was 95% and 98%. For the same compound, the “Population Tubulin-Different-Phenotype (%)” value (Fibroblast; 48 h, replicate 2) was 61% and 77%, the “Total Cell Count” value (Fibroblast; 48 h, replicate 2) was 136 and 147 and the “Population Apoptotic (%)” value (U2OS; 12 h, replicate 1) was 68% and 85%. For the same compound, the “Population Healthy Nuclei (%)” value (U2OS; 12 h, replicate 1) was 55%, the “Population Normal (%)” value (U2OS; 12 h, replicate 1) was 98% and 96% and the “Total Cell Count” value (U2OS; 12 h, replicate 1) was 288 and 258. The “Population Apoptotic (%)” value (U2OS; 12 h, replicate 2) was 76% and 92%, the “Population Healthy Nuclei (%)” value (U2OS; 12 h, replicate 2) was 71% and 61% and the “Total Cell Count” value (U2OS; 12 h, replicate 2) was 109 and 101. The “Population Apoptotic (%)” value (U2OS; 24 h, replicate 1) was 77% and 84%, the “Population Healthy Nuclei (%)” value (U2OS; 24 h, replicate 1) was 54% and 55% and the “Population Normal (%)” value (U2OS; 24 h, replicate 1) was 98% and 96%. The “Total Cell Count” value (U2OS; 24 h, replicate 1) was 287 and 256, the “Population Apoptotic (%)” value (U2OS; 24 h, replicate 2) was 73% and 83% and the “Population Healthy Nuclei (%)” value (U2OS; 24 h, replicate 2) was 72%. The “Population Normal (%)” value (U2OS; 24 h, replicate 2) was 97%, the “Total Cell Count” value (U2OS; 24 h, replicate 2) was 115 and 106 and the “Population Apoptotic (%)” value (U2OS; 48 h, replicate 1) was 78% and 72%. For the same compound, the “Population Healthy Nuclei (%)” value (U2OS; 48 h, replicate 1) was 44% and 39%, the “Population Normal (%)” value (U2OS; 48 h, replicate 1) was 93% and 97% and the “Total Cell Count” value (U2OS; 48 h, replicate 1) was 300 and 270. For the same compound, the “Population Apoptotic (%)” value (U2OS; 48 h, replicate 2) was 82% and 81% and the “Total Cell Count” value (U2OS; 48 h, replicate 2) was 147 and 123.
